Consider 16 molecules from ChEMBL document CHEMBL1138601, “Diversity-oriented synthesis of a cytisine-inspired pyridone library leading to the discovery of novel inhibitors of Bcl-2” (Bioorg Med Chem Lett, 2009).

Assay [1] has as its target Apoptosis regulator Bcl-2 (Homo sapiens, UniProt P10415). As to the kind of experiment: Displacement of fluorescently-tagged BH3 peptide from Bcl-2 by chemiluminescent nitrogen detection method. Summed up:
(§1)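 Solution-phase competition binding in HTS format. Inhibitors compete with a fluorescently tagged BH3 peptide for Bcl-2 or Bcl-xL. Library compounds were first screened at one fixed concentration. Hits exceeding three standard deviations above assay error were then run in a multi-point dilution series, and Ki values were derived from that series.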

The target in the next assay is Bcl-2-like protein 1 (Homo sapiens, UniProt Q07817). As to the kind of experiment: Displacement of fluorescently-tagged BH3 peptide from Bcl-XL by chemiluminescent nitrogen detection method. The method, boiled down: as §1
Sequence of Bcl-2-like protein 1 (Q07817 whole entry): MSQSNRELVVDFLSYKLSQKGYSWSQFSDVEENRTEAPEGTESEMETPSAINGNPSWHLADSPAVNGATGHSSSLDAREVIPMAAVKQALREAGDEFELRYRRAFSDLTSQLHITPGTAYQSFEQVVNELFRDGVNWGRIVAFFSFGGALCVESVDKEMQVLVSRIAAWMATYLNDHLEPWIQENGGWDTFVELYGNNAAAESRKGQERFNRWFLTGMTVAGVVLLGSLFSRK

SMILES strings stand for the structures.

Sequence of Apoptosis regulator Bcl-2 (P10415 whole entry): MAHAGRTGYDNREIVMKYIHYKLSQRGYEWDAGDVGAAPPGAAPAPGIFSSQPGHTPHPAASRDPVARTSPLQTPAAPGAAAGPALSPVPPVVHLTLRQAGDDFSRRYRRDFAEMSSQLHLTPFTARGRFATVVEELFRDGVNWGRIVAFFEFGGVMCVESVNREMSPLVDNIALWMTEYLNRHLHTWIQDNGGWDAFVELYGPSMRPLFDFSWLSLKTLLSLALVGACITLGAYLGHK

In the case of `O=C([C@@H]1[C@@H](CO)[C@@H]2Cn3c(cccc3=O)[C@@H]2N1Cc1ccc(Cl)c(Cl)c1)N1CCC(c2ccc(F)cc2)CC1`, the Ki in assay [1] was 2.2 µM; on Bcl-2-like protein 1, more than 100 µM.

Take `COCCNC(=O)[C@@H]1[C@@H](CO)[C@@H]2Cn3c(cccc3=O)[C@H]1N2c1nc(-c2ccc(Cl)cc2)c(-c2ccccc2)s1`: the Ki in assay [1] was 4.3 µM; on Bcl-2-like protein 1 it was more than 100 µM.

As to `O=C([C@@H]1[C@@H](CO)[C@@H]2Cn3c(cccc3=O)[C@@H]2N1Cc1ccc(Oc2ccccc2)cc1)N1CCC(c2ccc(F)cc2)CC1`, the Ki in assay [1] was 6.8 µM; at Bcl-2-like protein 1, more than 100 µM.

As for `O=C(NCCN1CCCCC1)[C@@H]1[C@@H](CO)[C@@H]2Cn3c(cccc3=O)[C@H]1N2c1nc(-c2ccc(Cl)cc2)c(-c2ccccc2)s1`, the inhibitory constant (Ki) in assay [1] amounted to 2.5 µM; on Bcl-2-like protein 1, 6 µM.

In the case of `O=C(N[C@@H]1CCN(Cc2ccccc2)C1)[C@H]1[C@H](CO)[C@H]2Cn3c(cccc3=O)[C@H]2N1CC1CCCCC1`, the values for the Ki (in assay [1]; at Bcl-2-like protein 1) were 7.8 µM and more than 100 µM, respectively.

Regarding `O=C(NCCCN1CCCC1)[C@@H]1[C@@H](CO)[C@@H]2Cn3c(cccc3=O)[C@H]1N2c1nc(-c2ccc(Cl)cc2)c(-c2ccccc2)s1`, the Ki in assay [1] came out at 3 µM; at Bcl-2-like protein 1, 5.7 µM.

Regarding `CN(C)CCNC(=O)[C@@H]1[C@@H](CO)[C@@H]2Cn3c(cccc3=O)[C@H]1N2c1nc(-c2ccc(Cl)cc2)c(-c2ccccc2)s1`, the Ki in assay [1] is 2 µM; at Bcl-2-like protein 1 it was 5.7 µM.

For `O=C(NCc1ccc(Oc2ccccc2)cc1)[C@H]1[C@H](CO)[C@H]2Cn3c(cccc3=O)[C@H]2N1CC1CCCCC1`, the Ki was 8.4 µM in assay [1] and more than 100 µM at Bcl-2-like protein 1.

`O=C([C@@H]1[C@@H](CO)[C@@H]2Cn3c(cccc3=O)[C@@H]2N1Cc1ccc(Oc2ccccc2)cc1)N1CCC(Cc2ccccc2)CC1`: the results for the Ki (in assay [1]; on Bcl-2-like protein 1) were 5.2 µM and more than 100 µM, respectively.

On to `O=C([C@@H]1[C@@H](CO)[C@@H]2Cn3c(cccc3=O)[C@@H]2N1Cc1ccc(Cl)c(Cl)c1)N1CCC(Cc2ccccc2)CC1`, for which the Ki in assay [1] is 1.2 µM; on Bcl-2-like protein 1, more than 100 µM.

On to `O=C(NC1Cc2ccccc2C1)[C@H]1[C@H](CO)[C@H]2Cn3c(cccc3=O)[C@H]2N1CC1CCCCC1`, for which the Ki in assay [1] was 5.4 µM; at Bcl-2-like protein 1 it was more than 100 µM.

On to `O=C(NCCN1CCCCC1)[C@H]1[C@H](CO)[C@H]2Cn3c(cccc3=O)[C@@H]1N2c1nc(-c2ccc(Cl)cc2)c(-c2ccccc2)s1`, for which the Ki was determined as 1.5 µM in assay [1] and 11 µM at Bcl-2-like protein 1.

Turning to `O=C(N[C@H]1CCN(Cc2ccccc2)C1)[C@H]1[C@H](CO)[C@H]2Cn3c(cccc3=O)[C@H]2N1CC1CCCCC1`, the figures for the Ki (in assay [1]; on Bcl-2-like protein 1) were 4.1 µM and more than 100 µM, respectively.

As for `CN(C)CCNC(=O)[C@H]1[C@H](CO)[C@H]2Cn3c(cccc3=O)[C@@H]1N2c1nc(-c2ccc(Cl)cc2)c(-c2ccccc2)s1`, the Ki in assay [1] was determined as 1.3 µM; at Bcl-2-like protein 1, 6.6 µM.

Regarding `COCCNC(=O)[C@H]1[C@H](CO)[C@H]2Cn3c(cccc3=O)[C@@H]1N2c1nc(-c2ccc(Cl)cc2)c(-c2ccccc2)s1`, the Ki in assay [1] is 14 µM; at Bcl-2-like protein 1, more than 100 µM.

Take `O=C(NCCCN1CCCC1)[C@H]1[C@H](CO)[C@H]2Cn3c(cccc3=O)[C@@H]1N2c1nc(-c2ccc(Cl)cc2)c(-c2ccccc2)s1`: the Ki in assay [1] was 1.6 µM; on Bcl-2-like protein 1, 7.8 µM.

The Ki is a measure of affinity in units of concentration, obtained from inhibition or displacement.
